# Test results taken from ChEMBL document CHEMBL3784941, “Rational Design, Synthesis, and Preliminary Structure-Activity Relationships of α-Substituted-2-Phenylcyclopropane Carboxylic Acids as Inhibitors of Salmonella typhimurium O-Acetylserine Sulfhydrylase” (J Med Chem, 2016).
# Active and inactive are the calls of the source. The calls are words filed in the database; no cut-off is given here.
# Experiments:
# [1] = Binding affinity to recombinant Salmonella typhimurium His6-tagged OASS-A expressed in Escherichia coli by fluorimetric titration method; parameters: species or system Salmonella enterica subsp. enterica serovar Typhimurium
# Procedure, shortened: (§1)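 OASS coenzyme fluorescence titrated with ligand. Conditions were 0.5−1.0 μM enzyme in 100 mM Hepes, pH 7.0, at 20 °C. Excitation was at 412 nm and the emission spectra were recorded. Intensity at 500 nm, minus the ligand-free signal, was fitted to a single-site binding isotherm to give Kdiss.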
# [2] = Binding affinity to recombinant Salmonella typhimurium His10-tagged OASS-B expressed in Escherichia coli by fluorimetric titration method; parameters: species or system Salmonella enterica subsp. enterica serovar Typhimurium; procedure, shortened: as §1
# [3] = test system: Salmonella enterica subsp. enterica serovar Typhimurium; experiment: Binding affinity to recombinant Salmonella typhimurium His6-tagged OASS-A expressed in Escherichia coli at <20 uM by fluorimetric titration method; procedure, shortened: as §1
# [4] = Solubility in 100 mM HEPES buffer at pH 7 containing 1% DMSO at >20 uM at 20 degC; type: physicochemical
# [5] = Inhibition of recombinant Salmonella typhimurium His6-tagged OASS-A expressed in Escherichia coli using OAS as substrate by discontinuous assay; parameters: species or system Salmonella enterica subsp. enterica serovar Typhimurium
# [6] = Inhibition of recombinant Salmonella typhimurium His10-tagged OASS-B expressed in Escherichia coli using OAS as substrate by discontinuous assay; parameters: species or system Salmonella enterica subsp. enterica serovar Typhimurium
molecule,measurement,setting,value
O=C(O)[C@@]1(Cc2ccccc2)C[C@@H]1c1ccccc1,Kd,[1],50 µM
same,Kd,[2],197 µM
CC[C@]1(C(=O)O)C[C@@H]1c1ccccc1,Kd,[1],1200 µM
same,Kd,[2],> 2000 µM
CCOC(=O)[C@@]1(Cc2ccccc2)C[C@@H]1c1ccccc1 (relative stereo),Activity,[3],inactive
same,solubility,[4],Insoluble
O=C(O)[C@@]1(Cc2ccc(Cl)cc2)C[C@@H]1c1ccccc1 (racemic),Kd,[1],0.156 µM
same,Kd,[2],0.76 µM
O=C(O)[C@]1(Cc2ccccc2)C[C@H]1c1ccccc1,Kd,[1],0.067 µM
same,Kd,[2],1.66 µM
O=C(O)[C@@]1(Cc2ccccc2)C[C@@H]1c1ccccc1 (racemic),Kd,[1],0.2 µM
same,Kd,[2],4.1 µM
O=C(O)[C@H]1C[C@@H]1c1ccccc1 (relative stereo),Kd,[1],9.2 µM
same,Kd,[2],148 µM
Cc1ccc(C[C@@]2(C(=O)O)C[C@H]2c2ccccc2)cc1,Kd,[1],0.028 µM
same,Kd,[2],0.49 µM
CC[C@@]1(C(=O)O)C[C@H]1c1ccccc1,Kd,[1],12.1 µM
same,Kd,[2],860 µM
CC[C@]1(C(=O)O)C[C@@H]1c1ccccc1 (racemic),Kd,[1],15 µM
same,Kd,[2],720 µM
H-MNLNI-OH,Kd,[1],120 µM
same,Kd,[2],3000 µM
Cc1ccc(C[C@]2(C(=O)O)C[C@@H]2c2ccccc2)cc1,Kd,[1],81 µM
same,Kd,[2],121 µM
O=C(O)[C@@]1(Cc2ccc(Cl)cc2)C[C@@H]1c1ccccc1,IC50,[5],14 µM
same,Kd,[1],84 µM
same,Kd,[2],152 µM
same,IC50,[6],48 µM
O=C(O)[C@]1(Cc2ccc(Cl)cc2)C[C@H]1c1ccccc1,IC50,[5],0.099 µM
same,Kd,[1],0.054 µM
same,Kd,[2],0.42 µM
same,IC50,[6],0.5 µM
O=C(O)[C@@]1(CCc2ccccc2)C[C@@H]1c1ccccc1 (relative stereo),Kd,[1],14 µM
same,Kd,[2],27 µM
Cc1ccc(C[C@]2(C(=O)O)C[C@@H]2c2ccccc2)cc1 (racemic),Kd,[1],0.077 µM
same,Kd,[2],1.2 µM
